Assay results reported in the EternaBench riboswitch data.

System: MS2 coat protein
Experiment: apparent Kd, MS2 coat protein; higher = weaker binding; RNA-MaP array; FMN 200 µM where present
Procedure, shortened: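 SNAP-549-labelled MS2 coat protein, doubled from 0.7 or 1.5 nM to 3 µM, was titrated over designs transcribed by stalled E. coli RNA polymerase on Illumina sequencing-chip clusters. Titrations were run without and then with constant ligand in 100 mM Tris-HCl pH 7.5, 80 mM KCl, 4 mM MgCl2, BSA, DTT, yeast tRNA and Tween-20. The apparent Kd is the median of filtered per-cluster fits to green signal normalised to red-channel RNA signal and control-cluster median Fmax.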

[1] = designed as: ON switch for flavin mononucleotide, no ligand
[2] = ligand present: flavin mononucleotide, designed as: ON switch for flavin mononucleotide
[3] = designed as: OFF switch for flavin mononucleotide, no ligand
[4] = ligand present: flavin mononucleotide, designed as: OFF switch for flavin mononucleotide

GUAGCUAUCGGAGGAUAUUCAUGAUACAUGAGGAUCACCCAUGUUAAAGUGGGAGAAGGCCGAUAGCUACAAGAGCGAAAGCUC
apparent Kd [1]: 44.8 nM
apparent Kd [2]: 6.87 nM

GCACUGGAUGUAGGAUAUCAGGACGAUAAGUCCUGAGAAGGACAUGAGGAUCACCCAUGUCUCAUAAACCAGUGCUAUAAUAUA
apparent Kd [3]: 14.6 nM
apparent Kd [4]: 18.8 nM

UGAAUAAUGUUAGGAUAUACAUGAGGAAUCCUCGUAGAAGGAACAUGACAUGAGGAUCACCCAUGUAGCGCUCAGAAGAGCGCA
apparent Kd [1]: 140 nM
apparent Kd [2]: 135 nM

AAAUUGACGGGACAUGAGGAUCACCCAUGUGCUAGCCGGACCAGAAGGGCAGCCGGCACGUGGUUGCAGGAUAUGGCCGUCGCA
apparent Kd [1]: 154 nM
apparent Kd [2]: 151 nM

GUGACGAAUGUAGGAUAUGCUGACCAAUGGUCAGCAGAAGGACAUGAGGAUCACCCAUGUCAUCCUUAUAAUAAAUAACGUCAC
apparent Kd [3]: 13.4 nM
apparent Kd [4]: 18.1 nM

CUAAUUAGUCAGAAGGUGCUGCCGGAAUCAUAGCAAGGAUAUGACAUGAGGAUCACCCAUGUACAGAUCCUACAUAAAAUCAGG
apparent Kd [3]: 5.73 nM
apparent Kd [4]: 8.98 nM

CCUAAGGACACAGGAUAUAGCGUGGUGGCUGGGCUCCCACGGCGAGCGGCGCUAGAAGGGUGACCACAUGAGGAUCACCCAUGU
apparent Kd [1]: 538 nM
apparent Kd [2]: 148 nM

AAGAAGUGAGGAUAUGCUGCUCGUCACUUGCGUGAUGAGUAGCAGAAGGCACAUGAGGAUCACCCAUGUGGAAG
apparent Kd [3]: 33.9 nM
apparent Kd [4]: 47.8 nM

UAAUAGUAUGUUAGGAUAUGCUGGUCCUUGGAUCAGCAGAAGGAACAUGAGGAUCACCCAUGUAGACUAUUUUA
apparent Kd [3]: 15.5 nM
apparent Kd [4]: 30 nM

CGAUGUUAUGUCAGGAUAUGCAUUGCGAAAGCGAUGCAGAAGGGACAUGAGGAUCACCCAUGUCCUAACCAUCG
apparent Kd [3]: 12.3 nM
apparent Kd [4]: 18.8 nM

AAGAAGUCAGGAUAUGCAUGGCGGGACUUGCGUCGUGGCGUGCAGAAGGGACAUGAGGAUCACCCAUGUGGAGU
apparent Kd [3]: 155 nM
apparent Kd [4]: 241 nM

ACUAGAUGAGGAUAUGCAUGUUUUCAUGUUCUUCUAGAUUAACAUGAGGAUCACCCAUGUAGAAGGCGUCUUUU
apparent Kd [3]: 21.4 nM
apparent Kd [4]: 32 nM

UGUCGGAGCAGAGGAUAUACAUGAGGAUCACCCAUGUAAGAAAGUGAAGCCUGGAAACAGGCAAUGUAGAAGGCUGCUCCGACA
apparent Kd [3]: 12.4 nM
apparent Kd [4]: 86.3 nM

CAGCGAAAGCUGAAUCUGUAGAGAGAGGAUAUACGUCAUAAGGUGCAUACAUGAGGAUCACCCAUGUAGAAGGCUCUCUACAGU
apparent Kd [3]: 25.3 nM
apparent Kd [4]: 603 nM

CCUAUGUGAGGAUAUCACUGGUCUGCUCACUAGAUGAUCAGUGAGAAGGCACAUGAGGAUCACCCAUGUCAGUG
apparent Kd [3]: 183 nM
apparent Kd [4]: 41.7 nM

AGCGGUGCAGGAUAUGGCCGAUCCCACAUGAGGAUCACCCAUGUAAAUAAAAUAAGAUCUCCAGAAGGGCAUCGCA
apparent Kd [3]: 30.4 nM
apparent Kd [4]: 15.6 nM

AGAUACAGGCAGAAGGGUUGGUAAGUUGGGUCAACAGGAUAUGCCUCUGUGACAUGAGGAUCACCCAUGUUACCAAACAGUCUU
apparent Kd [1]: 583 nM
apparent Kd [2]: 49.5 nM

AGAUAGCGAAUAGUAAUAAAAGUACAGGAUAUGUUACAUGAGGAUCACCCAUGUAUUGGGUAAGAACAGAAGGGUACGCUAGAG
apparent Kd [3]: 144 nM
apparent Kd [4]: 123 nM

CUUUAGUGAGGAUAUGUGGCUUCGAUCGUGAGAUCGAGGCUACAGAAGGCACAUGAGGAUCACCCAUGUUUCUU
apparent Kd [3]: 17.2 nM
apparent Kd [4]: 81 nM

AACUUCCCGUCAGGAUAUCGCCGUAGGUCCUCGGGUCUCGCCGUCAUACAUGAGGAUCACCCAUGUGAGAAGGGACGGGAUUCA
apparent Kd [3]: 21.8 nM
apparent Kd [4]: 117 nM

GUCAGGAAUGUAGGAUAUCGUCAGGAUAACUGGCGAGAAGGACAUGAGGAUCACCCAUGUAAAAUGAAAGAUAAUAAACCUGGC
apparent Kd [3]: 19.3 nM
apparent Kd [4]: 31.1 nM

GUAGCAUACAGAGGAUAUCUUAACCGGAAACGGACAUGAGGAUCACCCAUGUGGCGAAAGCCUAGGGAGAAGGCUGAAUGCUAC
apparent Kd [1]: 10.2 nM
apparent Kd [2]: 11.1 nM

UUACUUGUGCAGAAGGGCAUUGAUUUAGGUUUUUAGGUUGAUCAGAUAUGCAGGAUAUGCUAUACAUGAGGAUCACCCAUGUUC
apparent Kd [1]: 112 nM
apparent Kd [2]: 8.99 nM

UGAAAUCAUGUAGGAUAUGCAUGGCGAAGCUACGCAGAAGGACAUGAGGAUCACCCAUGUUCUAGCUACCGAGUACGGUGGCAA
apparent Kd [3]: 23.1 nM
apparent Kd [4]: 121 nM

GGUGGUGUCCGAGGAUAUCGUUAGGCGUUGUUGCGAGAAGGCGGACAUGAGGAUCACCCAUGUUUGAUAAAAGAGGAGGUUGUG
apparent Kd [3]: 86.1 nM
apparent Kd [4]: 130 nM

GAGGAGGUAGGAUAUACGAUAAUAUAGGGUAGAUAUAUAACACAUGAGGAUCACCCAUGUAGAAGGACCAGGAG
apparent Kd [3]: 34.4 nM
apparent Kd [4]: 62.4 nM

AUACGGAGGGAGAAGGGCUAGGAGGUCCAGCUUAUGUGUGUUGCAACAUGAGGAUCACCCAUGUAGCAGGAUAUCCCUUGUACA
apparent Kd [3]: 42.9 nM
apparent Kd [4]: 231 nM

CUUUCGUUAGCAGGAUAUGGACAGGCCUGUCCGUCUUGAGUCAGUAACAUGAGGAUCACCCAUGUCCAGAAGGGCUCGAAGGGA
apparent Kd [3]: 17.7 nM
apparent Kd [4]: 32.4 nM

GCUGACGAUGUAGGAUAUCUCGACGAUAAGUCGAGAGAAGGACAUGAGGAUCACCCAUGUAUCUCAACGUCAGCGAGGAAACUC
apparent Kd [3]: 16.4 nM
apparent Kd [4]: 20.4 nM

UGUUGUAUUACAGGAUAUCUAGUAUUUUUAUUGAGAGAAGGGUAUUCACAUGAGGAUCACCCAUGUAUAUACGAGGAAGUUGUG
apparent Kd [1]: 50.5 nM
apparent Kd [2]: 49 nM

AAAAUCUAUACAGGAUAUCCAUACGCUGCAUACGGAGAAGGGUAACAAUCAUGAGGACAUGAGGAUCACCCAUGUUGUGACCAU
apparent Kd [1]: 232 nM
apparent Kd [2]: 76.1 nM

ACUCGGAGCUGGCGACAGAAGACAUGAGGAUCACCCAUGUAGAGAAGGAGCCCUGGGACCGGUGGCUAGGAUAUUUACAUCGGU
apparent Kd [3]: 6.9 nM
apparent Kd [4]: 12.3 nM

UGUUGUAUUACAGGAUAUCUAGUAAUUUUAUUUAGAGAAGGGUAUUCACAUGAGGAUCACCCAUGUAUAUACGAGGAAGUUGUG
apparent Kd [1]: 37 nM
apparent Kd [2]: 39.7 nM

UCCGUGGCAUCUCGCGCAUGUCUACAUGAGGAUCACCCAUGUCAGGAUAUACGGAUUGUCGUUCUGUAGAAGGGACAAGGGCUG
apparent Kd [3]: 131 nM
apparent Kd [4]: 108 nM

AACCUGGUAAAUAAACUCAAUUACAUGAGGAUCACCCAUGUAUAGGAUAUGCAGUGGAAUACACUGCAGAAGGAUACAUCCAGG
apparent Kd [3]: 18 nM
apparent Kd [4]: 60.9 nM

GAUCCUUCUGUUAGGAUAUGCUACGGGCUUCCGCUGCAGAAGGAACAUGAGGAUCACCCAUGUCAAAUAAAAUC
apparent Kd [3]: 20.1 nM
apparent Kd [4]: 80.2 nM
